From ChEMBL document CHEMBL1127345, “Synthesis, binding properties, and 18F labeling of fluorocarazolol, a high-affinity beta-adrenergic receptor antagonist” (J Med Chem, 1994)

Tests used:
Mus musculus [1] = experiment: The in vivo tissue distribution of mouse bone with Propranolol administration after 40 min, value was fractional dose per fractional body weight of the organ; format: ADME, organism-based, Bone element
Method in brief: (§1)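 Male CF-1 mice (25–30 g), anesthetised with 2 mg sodium pentobarbital ip 30 min before tracer. Where blocked, propranolol iv via tail vein (0.1 mL of […]; […]) about 30 min before tracer. Tracer given by tail vein, 0.1 mL at 1–2 mCi/mL. Mice killed by cervical dislocation at set times, organs weighed and counted. %ID/g × body weight/100 gives unitless uptake. Heart, brain, blood, lung, kidney, liver and bone n=5; average ± SD.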

Mus musculus [2] = experiment: The in vivo tissue distribution of mouse bone with Propranolol administration after 60 min, value was fractional dose per fractional body weight of the organ; format: ADME, organism-based, Bone element; conditions: 1 h; method in brief: as §1
Mus musculus [3] = experiment: The in vivo tissue distribution of mouse bone with Propranolol preadministration in 20 min, value was fractional dose per fractional body weight of the organ; format: ADME, organism-based, Bone element; method in brief: as §1
Mus musculus [4] = experiment: The in vivo tissue distribution of mouse bone with Propranolol preadministration in 40 min, value was fractional dose per fractional body weight of the organ; format: ADME, organism-based, Bone element; method in brief: as §1
Mus musculus [5] = experiment: The in vivo tissue distribution of mouse bone with Propranolol preadministration in 60 min, value was fractional dose per fractional body weight of the organ; format: ADME, organism-based, Bone element; conditions: 1 h; method in brief: as §1
Mus musculus [6] = experiment: The in vivo tissue distribution of mouse brain with Propranolol administration after 10 min, value was fractional dose per fractional body weight of the organ; format: ADME, organism-based; method in brief: as §1
Mus musculus [7] = experiment: The in vivo tissue distribution of mouse heart with Propranolol preadministration in 10 min, value was fractional dose per fractional body weight of the organ; format: ADME, organism-based; method in brief: as §1
Mus musculus [8] = experiment: The in vivo tissue distribution of mouse kidney with Propranolol administration after 10 min, value was fractional dose per fractional body weight of the organ; format: ADME, organism-based
Method in brief: (§2)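 Male CF-1 mice (25–30 g), given 2 mg sodium pentobarbital ip 30 min before tracer. Blocked groups received propranolol iv by tail vein, 0.1 mL of 1 mg/mL. About 30 min later, 0.1 mL of [18F]tracer (1–2 mCi/mL) was injected by tail vein. Mice were killed by cervical dislocation at set times, and organs were weighed and counted. Uptake is %ID/g × body weight/100, average ± SD; n=5 for heart, brain, blood, lung, kidney, liver and bone.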

Mus musculus [9] = experiment: The in vivo tissue distribution of mouse kidney with Propranolol administration after 120 min, value was fractional dose per fractional body weight of the organ; format: ADME, organism-based; conditions: 2 h; method in brief: as §1
Mus musculus [10] = experiment: The in vivo tissue distribution of mouse kidney with Propranolol administration after 180 min, value was fractional dose per fractional body weight of the organ; format: ADME, organism-based; conditions: 3 h; method in brief: as §1
Mus musculus [11] = experiment: The in vivo tissue distribution of mouse kidney with Propranolol administration after 40 min, value was fractional dose per fractional body weight of the organ; format: ADME, organism-based; method in brief: as §2
Mus musculus [12] = experiment: The in vivo tissue distribution of mouse kidney with Propranolol administration after 90 min, value was fractional dose per fractional body weight of the organ; format: ADME, organism-based; conditions: 1.5 h; method in brief: as §1
Mus musculus [13] = experiment: The in vivo tissue distribution of mouse heart with Propranolol administration after 40 min, value was fractional dose per fractional body weight of the organ; format: ADME, organism-based; method in brief: as §1
Mus musculus [14] = experiment: The in vivo tissue distribution of mouse blood with Propranolol administration after 10 min, value was fractional dose per fractional body weight of the organ; format: ADME, organism-based; method in brief: as §1
Mus musculus [15] = experiment: The in vivo tissue distribution of mouse brain with Propranolol administration after 90 min, value was fractional dose per fractional body weight of the organ; format: ADME, organism-based; conditions: 1.5 h; method in brief: as §1
Mus musculus [16] = experiment: The in vivo tissue distribution of mouse blood with Propranolol administration after 20 min, value was fractional dose per fractional body weight of the organ; format: ADME, organism-based; method in brief: as §1
Mus musculus [17] = experiment: The in vivo tissue distribution of mouse blood with Propranolol administration after 90 min, value was fractional dose per fractional body weight of the organ; format: ADME, organism-based; conditions: 1.5 h
Method in brief: (§3)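 Male CF-1 mice (25–30 g) anaesthetised with 2 mg sodium pentobarbital ip; blocked group given 0.1 mL of […] propranolol iv via tail vein (200 μg, 6.6 mg/kg), tracer 30 min later. 0.1 mL of 1–2 mCi/mL [18F]-labelled enantiomer iv via tail vein; killed by cervical dislocation, organs weighed and counted against weighed standards. %ID/g × body weight/100 gives unitless uptake; five mice per point (heart, blood, lung, kidney, liver, bone); mean ± SD.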

Mus musculus [18] = experiment: The in vivo tissue distribution of mouse bone with Propranolol administration after 10 min, value was fractional dose per fractional body weight of the organ; format: ADME, organism-based, Bone element; method in brief: as §1
Mus musculus [19] = experiment: The in vivo tissue distribution of mouse bone with Propranolol administration after 120 min, value was fractional dose per fractional body weight of the organ; format: ADME, organism-based, Bone element; conditions: 2 h; method in brief: as §2
Mus musculus [20] = experiment: The in vivo tissue distribution of mouse bone with Propranolol administration after 180 min, value was fractional dose per fractional body weight of the organ; format: ADME, organism-based, Bone element; conditions: 3 h; method in brief: as §2
Mus musculus [21] = experiment: The in vivo tissue distribution of mouse heart with Propranolol administration after 10 min, value was fractional dose per fractional body weight of the organ; format: ADME, organism-based; method in brief: as §3
Mus musculus [22] = experiment: The in vivo tissue distribution of mouse liver with Propranolol administration after 90 min, value was fractional dose per fractional body weight of the organ; format: ADME, organism-based; conditions: 1.5 h; method in brief: as §2
Mus musculus [23] = experiment: The in vivo tissue distribution of mouse lung with Propranolol administration after 180 min, value was fractional dose per fractional body weight of the organ; format: ADME, organism-based; conditions: 3 h; method in brief: as §1
Mus musculus [24] = experiment: The in vivo tissue distribution of mouse lung with Propranolol administration after 20 min, value was fractional dose per fractional body weight of the organ; format: ADME, organism-based; method in brief: as §2
Mus musculus [25] = experiment: The in vivo tissue distribution of mouse lung with Propranolol administration after 40 min, value was fractional dose per fractional body weight of the organ; format: ADME, organism-based; method in brief: as §3
Mus musculus [26] = experiment: The in vivo tissue distribution of mouse liver with Propranolol administration after 120 min, value was fractional dose per fractional body weight of the organ; format: ADME, organism-based; conditions: 2 h; method in brief: as §1
Mus musculus [27] = experiment: The in vivo tissue distribution of mouse liver with Propranolol administration after 10 min, value was fractional dose per fractional body weight of the organ; format: ADME, organism-based; method in brief: as §2
Mus musculus [28] = experiment: The in vivo tissue distribution of mouse lung without Propranolol preadministration in 10 min, value was fractional dose per fractional body weight of the organ
Mus musculus [29] = experiment: The in vivo tissue distribution of mouse bone without Propranolol preadministration in 120 min, value was fractional dose per fractional body weight of the organ; conditions: 2 h
Mus musculus [30] = experiment: The in vivo tissue distribution of mouse heart without Propranolol preadministration in 20 min, value was fractional dose per fractional body weight of the organ
Mus musculus [31] = experiment: The in vivo tissue distribution of mouse liver without Propranolol preadministration in 90 min, value was fractional dose per fractional body weight of the organ; conditions: 1.5 h
Mus musculus [32] = experiment: The in vivo tissue distribution of mouse lung without Propranolol preadministration in 180 min, value was fractional dose per fractional body weight of the organ; conditions: 3 h
Mus musculus [33] = experiment: The in vivo tissue distribution of mouse blood without Propranolol preadministration in 60 min, value was fractional dose per fractional body weight of the organ; conditions: 1 h
Mus musculus [34] = experiment: The in vivo tissue distribution of mouse liver without Propranolol preadministration in 180 min, value was fractional dose per fractional body weight of the organ; conditions: 3 h
Mus musculus [35] = experiment: The in vivo tissue distribution of mouse kidney without Propranolol preadministration in 90 min, value was fractional dose per fractional body weight of the organ; conditions: 1.5 h

How did the Dose/organ (Mus musculus [1]) turn out when CC(C[18F])NC[C@@H](O)COc1cccc2[nH]c3ccccc3c12 (stereo not given in full) was run?
The Dose/organ was 0.83.

What about the Dose/organ (Mus musculus [2]) of the same compound?
The Dose/organ was 1.15.

What about the Dose/organ (Mus musculus [3]) of the same compound?
The Dose/organ was 0.93.

What about the Dose/organ (Mus musculus [4]) of the same compound?
Its Dose/organ is 0.95.

What about the Dose/organ (Mus musculus [5]) of the same compound?
The Dose/organ was 1.08.

And the Dose/organ (Mus musculus [6])?
Its Dose/organ is 1.04.

And the Dose/organ (Mus musculus [7])?
The Dose/organ was 0.93.

And the Dose/organ (Mus musculus [8])?
The Dose/organ was 5.1.

What about the Dose/organ (Mus musculus [9]) of the same compound?
Its Dose/organ is 0.63.

What about the Dose/organ (Mus musculus [10]) of the same compound?
The Dose/organ was 0.33.

What about the Dose/organ (Mus musculus [11]) of the same compound?
The Dose/organ was 2.7.

And the Dose/organ (Mus musculus [12])?
Its Dose/organ is 1.57.

And the Dose/organ (Mus musculus [13])?
Its Dose/organ is 0.73.

And the Dose/organ (Mus musculus [14])?
The Dose/organ was 0.92.

What about the Dose/organ (Mus musculus [15]) of the same compound?
The Dose/organ was 0.42.

What about the Dose/organ (Mus musculus [16]) of the same compound?
The Dose/organ was 0.57.

What about the Dose/organ (Mus musculus [17]) of the same compound?
The Dose/organ was 0.47.

And the Dose/organ (Mus musculus [18])?
The Dose/organ was 0.67.

And the Dose/organ (Mus musculus [19])?
Its Dose/organ is 1.98.

And the Dose/organ (Mus musculus [20])?
The Dose/organ was 2.98.

What about the Dose/organ (Mus musculus [21]) of the same compound?
Its Dose/organ is 1.

And the Dose/organ (Mus musculus [22])?
The Dose/organ was 1.17.

And the Dose/organ (Mus musculus [23])?
The Dose/organ was 0.26.

What about the Dose/organ (Mus musculus [24]) of the same compound?
The Dose/organ was 3.87.

And the Dose/organ (Mus musculus [25])?
Its Dose/organ is 2.

What about the Dose/organ (Mus musculus [26]) of the same compound?
The Dose/organ was 0.94.

And the Dose/organ (Mus musculus [27])?
Its Dose/organ is 3.14.

And the Dose/organ (Mus musculus [28])?
Its Dose/organ is 8.13.

And the Dose/organ (Mus musculus [29])?
The Dose/organ was 0.78.

And the Dose/organ (Mus musculus [30])?
The Dose/organ was 0.81.

What about the Dose/organ (Mus musculus [31]) of the same compound?
The Dose/organ was 1.25.

What about the Dose/organ (Mus musculus [32]) of the same compound?
The Dose/organ was 0.84.

And the Dose/organ (Mus musculus [33])?
Its Dose/organ is 0.42.

What about the Dose/organ (Mus musculus [34]) of the same compound?
Its Dose/organ is 0.78.

And the Dose/organ (Mus musculus [35])?
Its Dose/organ is 1.5.

What does the source list for CC(C[18F])NC[C@H](O)COc1cccc2[nH]c3ccccc3c12 (stereo not given in full)?
Dose/organ (Mus musculus [1]): 0.64; Dose/organ (Mus musculus [2]): 1.1; Dose/organ (Mus musculus [3]): 0.65; Dose/organ (Mus musculus [4]): 0.71; Dose/organ (Mus musculus [5]): 0.72; Dose/organ (Mus musculus [6]): 1.23; Dose/organ (Mus musculus [7]): 1.1; Dose/organ (Mus musculus [8]): 4.18; Dose/organ (Mus musculus [9]): 0.38; Dose/organ (Mus musculus [10]): 0.35; Dose/organ (Mus musculus [11]): 1.64; Dose/organ (Mus musculus [12]): 0.92; Dose/organ (Mus musculus [13]): 0.51; Dose/organ (Mus musculus [14]): 0.39; Dose/organ (Mus musculus [15]): 0.38; Dose/organ (Mus musculus [16]): 0.43; Dose/organ (Mus musculus [17]): 0.34; Dose/organ (Mus musculus [18]): 0.72; Dose/organ (Mus musculus [19]): 1.42; Dose/organ (Mus musculus [20]): 2.72; Dose/organ (Mus musculus [21]): 1.06; Dose/organ (Mus musculus [22]): 1.39; Dose/organ (Mus musculus [23]): 0.72; Dose/organ (Mus musculus [24]): 3.26; Dose/organ (Mus musculus [25]): 1.98; Dose/organ (Mus musculus [26]): 0.66; Dose/organ (Mus musculus [27]): 2.89; Dose/organ (Mus musculus [28]): 6.4; Dose/organ (Mus musculus [29]): 1.08; Dose/organ (Mus musculus [30]): 0.91; Dose/organ (Mus musculus [31]): 1.09; Dose/organ (Mus musculus [32]): 4.8; Dose/organ (Mus musculus [33]): 0.6; Dose/organ (Mus musculus [34]): 0.88; Dose/organ (Mus musculus [35]): 1.33
